Tests used:
[1] = test system: Rattus norvegicus; assay: Effect on change in plasma triglycerides (TG) in triton-induced hyperlipidemic rats after peroral administration of 100 mg/kg.; format: functional; settings: route oral
[2] = test system: Rattus norvegicus; assay: Effect on change in total cholesterol (TC) in triton-induced hyperlipidemic rats after peroral administration of 100 mg/kg.; format: functional; settings: route oral
[3] = Partition coefficient (logP) (HPLC); format: physicochemical; settings: octanol/water
In short: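 Apparent log P* was estimated from reverse-phase HPLC retention time against methyl, ethyl, n-propyl, n-butyl and n-hexyl benzoate standards. Column was C18 at 40 °C with mobile phase CH3OH/0.05 M […] pH 7.4 at 1.0 mL/min, and detection was UV at 230 nm.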

[4] = test system: Rattus norvegicus; assay: Effect on change in plasma triglycerides (TG) in triton-induced hyperlipidemic rats after po administration of 10 mg/kg; format: functional
[5] = test system: Rattus norvegicus; assay: Effect on change in total cholesterol (TC) in triton-induced hyperlipidemic rats after po administration of 10 mg/kg; format: functional

logP [3]	SMILES	Change [1]	Change [2]	Change [4]	Change [5]
4.88	CC(C)OP(=O)(Cc1ccc(-c2nc3ccc(Br)cc3c(=O)n2C)cc1)OC(C)C	<-37%	-11%		
4.51	CCOP(=O)(Cc1ccc(-c2nc(OC)c3cc(OC)c(OC)cc3n2)cc1)OCC	<-86%	<-60%		
3.13	CCOP(=O)(Cc1ccc(-c2nc(O)c3c(F)cccc3n2)cc1)OCC	-8%	-8%		
4.49	CCOP(=O)(Cc1ccc(-c2nc3cc(OC)c(OC)cc3c(=O)n2Cc2ccccc2)cc1)OCC	<-85%	<-60%	< -30%	< -15%
2.55	CCOP(=O)(Cc1ccc(-c2nc(O)c3ccccc3n2)cc1)OCC				
5.61	COc1nc(-c2ccc(CP(=O)(OC)OC)cc2)nc2ccc(Br)cc12	-9%	-9%		
2.6	COc1cc2nc(-c3ccc(CP(=O)(OC)OC)cc3)nc(O)c2cc1OC	-11%	-18%		
5.13	CCOP(=O)(Cc1ccc(-c2nc(OC)c3c(F)cccc3n2)cc1)OCC	-28%	-25%		
3.18	CCOP(=O)(Cc1ccc(-c2nc3cccc(F)c3c(=O)n2C)cc1)OCC	-12%	<-15%		
3.75	COc1cc2nc(-c3ccc(CP(=O)(OC)OC)cc3)nc(OC)c2cc1OC	<-52%	<-48%		
3.29	CCOP(=O)(Cc1ccc(-c2nc3ccccc3c(=O)n2C)cc1)OCC	<31%	38%		
5.53	COc1cc2nc(-c3ccc(CP(=O)(OC(C)C)OC(C)C)cc3)nc(OC)c2cc1OC	<-81%	< -60%		
4.2	COc1cc2nc(-c3ccc(CP(=O)(OC(C)C)OC(C)C)cc3)n(C)c(=O)c2cc1OC	<-81%	<-58%	-8%	-4%
5.26	CCOP(=O)(Cc1ccc(-c2nc(OC)c3ccccc3n2)cc1)OCC	-5%	56%		
3.41	CCOP(=O)(Cc1ccc(-c2nc3cc(OC)c(OC)cc3c(=O)n2C)cc1)OCC	<-86%	<-51%	-21%	-11%
4.38	COc1cc2nc(-c3ccc(CP(=O)(OC(C)C)OC(C)C)cc3)nc(O)c2cc1OC	-32%	<-35%		
3.36	CCOP(=O)(Cc1ccc(-c2nc(O)c3cc(OC)c(OC)cc3n2)cc1)OCC	-37%	<-22%		
5.17	CCOP(=O)(Cc1ccc(-c2nc3ccc(Br)cc3c(=O)n2Cc2ccccc2)cc1)OCC	<-54%	<-34%		
2.65	COc1cc2nc(-c3ccc(CP(=O)(OC)OC)cc3)n(C)c(=O)c2cc1OC	<-41%	<-27%		
4.09	CCOP(=O)(Cc1ccc(-c2nc3ccc(Br)cc3c(=O)n2C)cc1)OCC	<-35%	<-16%		

The next lines start with the compound.

SMILES	logP [3]	Change [1]	Change [2]	Change [4]	Change [5]
CCOP(=O)(Cc1ccc(-c2nc3ccc(Br)cc3c(=O)n2CC)cc1)OCC		<-42%	<-29%		
CCOP(=O)(Cc1ccc(-c2nc3ccc(Br)cc3c(=O)n2CC(=O)O)cc1)OCC		13%	5%		
CCOP(=O)(Cc1ccc(-c2nc(OCc3ccc(Br)cc3F)c3cc(Br)ccc3n2)cc1)OCC		-4%	<-12%		
C=CCn1c(-c2ccc(CP(=O)(OCC)OCC)cc2)nc2cc(OC)c(OC)cc2c1=O				<-61%	<-41%
C=CCOc1nc(-c2ccc(CP(=O)(OCC)OCC)cc2)nc2cc(OC)c(OC)cc12		<-71%	<-35%		
CCOP(=O)(Cc1ccc(-c2nc3ccc(Br)cc3c(=O)n2Cc2ccc(Br)cc2F)cc1)OCC		-16%	-1%		
CCOP(=O)(Cc1ccc(-c2nc(OCc3ccccc3)c3cc(OC)c(OC)cc3n2)cc1)OCC		<-40%	<-21%		
C=CCOc1nc(-c2ccc(CP(=O)(OCC)OCC)cc2)nc2ccc(Br)cc12		-18%	-2%		
CCOP(=O)(Cc1ccc(-c2nc(Oc3ccccc3)c3cc(Br)ccc3n2)cc1)OCC	7.67	<16%	4%		
CCOc1nc(-c2ccc(CP(=O)(OCC)OCC)cc2)nc2ccc(Br)cc12	7.01	<-29%	-14%		
CCOP(=O)(Cc1ccc(-c2nc(OC)c3cc(Br)ccc3n2)cc1)OCC	6.37	2%	1%		
CCOP(=O)(Cc1ccc(-c2nc(OCC(=O)O)c3cc(Br)ccc3n2)cc1)OCC		-2%	-14%		
C=CCn1c(-c2ccc(CP(=O)(OCC)OCC)cc2)nc2ccc(Br)cc2c1=O		<-43%	<-25%		
CCOP(=O)(Cc1ccc(C(=O)Nc2ccc(Br)cc2C#N)cc1)OCC [IBROLIPIM]	3.21	< -85%	< -69%	-54%	-27%
